The values below come from ChEMBL document CHEMBL4396878, “Mechanisms of Specific versus Nonspecific Interactions of Aggregation-Prone Inhibitors and Attenuators” (J Med Chem, 2019).

Each structure is given as a SMILES string. The source made the active and inactive calls. No cut-off for these calls is given here. Where only a bound is given, the exact number is not on record here.

Data set [1] is described as follows: Binding affinity to Triton-X 100 assessed as intra-molecular cross relaxation at 500 uM by NOESY spectra analysis. In a few lines: (§1)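 2D NOESY and ROESY of 100 μM ESI with 0.025% Triton X-100 or 500 μM ESI with 0.05% Triton X-100; 2K × 512 complex points, 12 ppm spectral width centred at 4.7 ppm, intra- and intermolecular cross-peaks mapped.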
Data set [2] is described as follows: Binding affinity to Triton-X 100 assessed as peak size of aggregate at 1:2 ratio of Triton-X 100 to compound by dynamic light scattering analysis. In a few lines: (§2)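 Dynamic light scattering in NMR buffer, samples filtered through 0.22 μm and centrifuged 5 min at 13 500 rpm before measurement. Autocorrelation accumulated 150 s at a 173° scattering angle, in replicates of 3–5, with water viscosity used in analysis; intensity or volume size distributions reported.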

A short description of data set [3]: Binding affinity to Triton-X 100 assessed as peak size of aggregate at 1:1 ratio of Triton-X 100 to compound by dynamic light scattering analysis. In a few lines: as §2
Data set [4] in a line: Binding affinity to Triton-X 100 at 500 uM measured after 14 hrs by NOESY spectra analysis. The procedure, abridged: as §1
Data set [5] can be described thus: Binding affinity to Triton-X 100 assessed as inter-molecular cross relaxation at 500 uM by NOESY spectra analysis. In a few lines: as §1
Data set [6] in a line: Binding affinity to Triton-X 100 assessed as inter-molecular saturation transfer at 500 uM at 8.61 ppm by STD spectra analysis. The procedure, abridged:
(§3)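 STD NMR, saturation by a train of 40 Gaussian pulses of 50 ms each; selective on-resonance irradiation at the stated ppm (TX at 7.48 ppm), off-resonance at 30 ppm, interleaved and subtracted by phase cycling. 32K points, 16 ppm width centred at 4.7 ppm, 256 scans, 16 dummy scans, 0.1 s recycle delay (~15 min); 3 Hz exponential line broadening.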

A short description of data set [7]: Binding affinity to Triton-X 100 assessed as intra-molecular saturation transfer at 500 uM at 8.61 ppm by STD spectra analysis. In a few lines:
as §3

Data set [8] in a line: Binding affinity to Triton-X 100 assessed as compound-complex formation at 500 uM by NOESY spectra analysis. In a few lines:
as §1

Data set [9] is described as follows: Aggregation property of the compound in NMR buffer assessed as aggregate size at 500 uM by dynamic light scattering analysis. The data set is classed as physicochemical. The procedure, abridged:
as §2

The nature of data set [10]: Aggregation property of the compound in NMR buffer assessed as diameter of aggregate at 500 uM by dynamic light scattering analysis. The data set is classed as physicochemical. The procedure, abridged: as §2
Data set [11] is described as follows: Aggregation property of the compound in NMR buffer assessed as amorphous morphology at 200 uM by uranyl acetate staining-based transmission electron microscopic analysis. The class given is physicochemical.
Data set [12] in a line: Aggregation property of the compound assessed as shift in peak width by 1H-NMR analysis. The data set is classed as physicochemical. The procedure, abridged:
(§4)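 Line widths, chemical shifts and peak intensities tracked; CAC taken as the concentration where intensities deviate from linear dependence, or, for line width, the minimal concentration that increases peak width.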

The nature of data set [13]: Aggregation property of the compound assessed as change in chemical shift by 1H-NMR analysis. The data set is classed as physicochemical. In a few lines:
as §4

The nature of data set [14]: Aggregation property of the compound assessed as change in peak intensity by measuring concentration at which peak intensities deviated from the linear correlation by 1H-NMR analysis. The data set is classed as physicochemical. In a few lines: as §4
The nature of data set [15]: Aggregation property of the compound assessed as change in saturation transfer at 100 uM irradiated at 8.61 ppm by STD NMR spectra analysis. The data set is classed as physicochemical. In a few lines: as §3
For data set [16], the target named is T1, Albumin (Homo sapiens, UniProt P02768). The data set is described as follows: Binding affinity to human serum albumin assessed as line broadening at 200 uM by 1D 1H NMR analysis.
T1 sequence (P02768 whole entry): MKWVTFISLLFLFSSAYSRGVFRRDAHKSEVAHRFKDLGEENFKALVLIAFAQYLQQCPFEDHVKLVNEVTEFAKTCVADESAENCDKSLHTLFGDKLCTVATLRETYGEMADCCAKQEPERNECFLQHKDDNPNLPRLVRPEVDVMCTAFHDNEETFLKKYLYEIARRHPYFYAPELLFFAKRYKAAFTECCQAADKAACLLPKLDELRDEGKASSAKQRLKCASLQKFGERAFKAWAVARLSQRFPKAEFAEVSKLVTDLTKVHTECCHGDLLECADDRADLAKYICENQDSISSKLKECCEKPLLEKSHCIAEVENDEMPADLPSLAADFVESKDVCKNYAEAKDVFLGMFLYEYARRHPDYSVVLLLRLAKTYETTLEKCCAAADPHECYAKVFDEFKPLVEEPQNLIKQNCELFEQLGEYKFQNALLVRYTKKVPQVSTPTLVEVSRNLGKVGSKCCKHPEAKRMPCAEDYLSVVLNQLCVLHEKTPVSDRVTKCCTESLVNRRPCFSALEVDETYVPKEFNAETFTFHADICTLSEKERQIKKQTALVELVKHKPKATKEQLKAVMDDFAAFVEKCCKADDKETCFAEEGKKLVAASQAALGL
In data set [17] the target is T1, Albumin. Put plainly: Displacement of [13C]oleic acid from human serum albumin by CH-HSQC spectra analysis. The procedure, abridged: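 Fatty-acid-free recombinant HSA at 250 μM in sodium phosphate buffer (20 mM NaPO4, pH 7.6, 50 mM NaCl, D2O), 37 °C for 30 min. 13C-oleic acid (100 mM stock in DMSO-d6, warmed to 50 °C for 10 min) added to 1.5 mM, then 2 h at 37 °C. CH-HSQC at 298 K; loss of site-specific cross-peaks A–H scored.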

Data set [18] concerns the target T1, Albumin. The data set is described as follows: Displacement of dansylated arginine from human serum albumin at <150 uM by fluorescence assay. In a few lines: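 Competition of ligand against 100 μM dansyl-arginine (Sudlow site 1, 1:1 stoichiometry) bound to 2.5 μM HSA. Excitation 370 nm, emission 460 nm. Apparent Kd fitted by Wang's method using least squares, assuming no other ligand sites on HSA, so treated as a maximum apparent value.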

Data set [19] has as its target T1, Albumin. The data set is described as follows: Displacement of dansylated phenylalanine from human serum albumin at <150 uM by fluorescence assay. The procedure, abridged:
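Competition of ligand against 100 μM dansyl-phenylalanine (binds Sudlow sites 1 and 2) bound to 2.5 μM HSA. Excitation 370 nm, emission 480 nm. Fractional saturation modelled with two sites, free HSA assumed negligible; least-squares fit with no further ESI sites, giving maximum apparent dissociation constants.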

Data set [20] concerns the target T1, Albumin. The data set is described as follows: Displacement of ANS from human serum albumin at <150 uM by fluorescence assay. In a few lines:
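Fluorescence competition: 2.5 μM HSA with 5 or 100 μM ANS, ligand added over a concentration range. Excitation 360 nm; emission read at 460 and 480 nm to check for blue shift. Signal normalized between ANS alone (minimum) and HSA:ANS (maximum).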

A short description of data set [21]: Aggregation property of the compound in NMR buffer at 50 to 250 uM by surface plasmon resonance analysis. The class given is physicochemical. The procedure, abridged: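 SPR on a nonfunctionalized gold nanoparticle sensor; samples in NMR buffer with DMSO at 1.25%, injected at 33 μL/min alongside matched DMSO controls (with HSA where present, 25 μM), in duplicate. Surface regenerated only after HSA-containing injections.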
(In general: In SPR one partner is held on a chip, and binding of the other changes the refractive index at the surface.)

The target in data set [22] is T1, Albumin. Put plainly: Binding affinity to human serum albumin assessed as inhibition of compound aggregation at 500 uM by dynamic light scattering analysis. The procedure, abridged:
as §2

Data set [23] concerns the target T2, Rap guanine nucleotide exchange factor 3 (Homo sapiens, UniProt O95398).
T2 sequence (O95398 whole entry): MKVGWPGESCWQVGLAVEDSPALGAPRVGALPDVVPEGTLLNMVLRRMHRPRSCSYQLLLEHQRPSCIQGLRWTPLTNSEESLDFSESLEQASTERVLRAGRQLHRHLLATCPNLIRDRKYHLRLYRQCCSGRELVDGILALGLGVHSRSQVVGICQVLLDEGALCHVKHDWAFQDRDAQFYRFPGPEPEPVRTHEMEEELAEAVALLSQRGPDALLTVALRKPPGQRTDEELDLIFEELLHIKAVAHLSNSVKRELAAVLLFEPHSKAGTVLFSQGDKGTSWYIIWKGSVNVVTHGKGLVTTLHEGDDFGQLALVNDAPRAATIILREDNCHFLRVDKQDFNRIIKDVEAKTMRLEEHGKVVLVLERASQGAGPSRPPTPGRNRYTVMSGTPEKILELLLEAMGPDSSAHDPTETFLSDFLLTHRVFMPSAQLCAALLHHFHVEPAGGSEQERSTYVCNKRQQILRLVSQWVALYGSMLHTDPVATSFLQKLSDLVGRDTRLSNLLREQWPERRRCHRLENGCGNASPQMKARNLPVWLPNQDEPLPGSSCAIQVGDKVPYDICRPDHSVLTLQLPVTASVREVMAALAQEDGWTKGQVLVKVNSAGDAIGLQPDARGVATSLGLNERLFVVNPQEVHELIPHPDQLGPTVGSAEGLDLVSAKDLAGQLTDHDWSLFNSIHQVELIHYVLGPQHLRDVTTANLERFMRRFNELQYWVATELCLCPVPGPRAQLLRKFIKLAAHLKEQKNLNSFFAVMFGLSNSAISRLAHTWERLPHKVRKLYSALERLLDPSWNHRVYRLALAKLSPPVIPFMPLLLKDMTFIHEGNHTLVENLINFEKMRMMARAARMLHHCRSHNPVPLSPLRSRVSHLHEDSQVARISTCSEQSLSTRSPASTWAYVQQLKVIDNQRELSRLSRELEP
Put plainly: Binding affinity to human EPAC1 cAMP binding domain (149 to 318 residues) by [15N-1H]HSQC spectroscopic analysis.

Data set [24] deals with T2, Rap guanine nucleotide exchange factor 3. Put plainly: Binding affinity to human EPAC1 cAMP binding domain (149 to 318 residues) in presence of human serum albumin by [15N-1H]HSQC spectroscopic analysis. The settings on record: read-out: Kd(app). The procedure, abridged:
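100 μM human EPAC1 CBD (149–318) in NMR buffer (Tris pH 7.6) was titrated with inhibitor in the presence of globulin- and fatty-acid-free human serum albumin at stated stoichiometric ratios. Chemical shift differences and peak intensities normalised to ligand-free sample (I/I0, averaged over residues) were tracked. Errors came from propagated signal-to-noise.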

The nature of data set [25]: Binding affinity to Triton-X 100 assessed as peak intensity loss at 150 uM by 1H-NMR spectra analysis.
Data set [26] is described as follows: Binding affinity to Triton-X 100 assessed as change in chemical shift at 150 uM by 1H-NMR spectra analysis.
The nature of data set [27]: Binding affinity to Triton-X 100 assessed as line broadening at 150 uM by 1H-NMR spectra analysis.
Data set [28] in a line: Binding affinity to Triton-X 100 assessed as line broadening at 150 uM by 1H-NMR analysis.
The nature of data set [29]: Binding affinity to Triton-X 100 assessed as change in chemical shift at 100 uM by 1H-NMR spectra analysis.

With `C[C@@H]1CCc2c(cc(Br)c(F)c2Br)N1C=O` [listing 1 of 2 here], the result in [1], in data set [5], in data set [6], in [7] and in data set [8] was Active. The Activity was determined as 70 nm in data set [2] and 10 nm in data set [3]. In addition, the outcome in [4] was inactive.

As for `C[C@@H]1CCc2c(cc(Br)c(F)c2Br)N1C=O` [listing 2 of 2 here], the Activity was 90 to 600 nm in data set [9]; 250 nm in [10]; “Active” in [11]; “Not Active” in data set [12]; “Not Active” in data set [13]; 150 µM in data set [14]. In addition, the Activity result in data set [15] is given as “Not Active”; on Albumin [16], “Active”; on Albumin [17], “Active”; at Albumin [18] it was “Not Active”; at Albumin [19] it was “Not Active”; at Albumin [20] it was “Not Active”. The Activity entry in data set [21] is reported as “Not Active”. The “inhibition (INH)” value at Albumin [22] was “Active”. The Kd was 124 to 184 µM in data set [23] and 757 to 1980 µM in data set [24].

Turning to `Clc1ccc(COC(Cn2ccnc2)c2ccc(Cl)cc2Cl)c(Cl)c1` (stereo not given), the outcome in data set [25], in data set [26], in data set [27] and in data set [28] was Active.

Take `Nc1nnc(-c2cccc(Cl)c2Cl)c(N)n1`: the result in [26] and in [27] was inactive.

For `O=S(=O)(O)c1cccc2cccc(Nc3ccccc3)c12`, the outcome in data set [26] and in data set [27] was Active.

Take `C[C@@H]1CCc2c(cc(Br)c(F)c2Br)N1C=O` (stereo in doubt; cis): the Activity in data set [29] is below 0.34 ppm.

Regarding `O=C(O)c1cc(-c2ccc(F)cc2F)ccc1O`, the result in data set [26] and in data set [27] was Active.

Take `C[C@@H]1CCc2c(cc(Br)c(F)c2Br)N1C=O` (stereo in doubt; trans): the Activity in [29] is 0.02 ppm.

In the case of `Clc1ccccc1C(c1ccccc1)(c1ccccc1)n1ccnc1`, the result in [25], in data set [26] and in data set [27] was Active.

Take `COC(=O)C1=C(C)NC(C)=C(C(=O)OCCN(C)Cc2ccccc2)C1c1cccc([N+](=O)[O-])c1` (stereo not given): the outcome in data set [25], in [26] and in [27] was Active.

For the compound `O=C(OCc1ccccc1)c1ccccc1`, the outcome in [25], in [26] and in [27] was Active.
